Laboratory results: ChEMBL document CHEMBL5360619
The source made the active and inactive calls. The calls are words filed in the database; no cut-off is given here.

Assays:
Cytochrome P450 3A4 [1] = molecular target: T1, Cytochrome P450 3A4 (Homo sapiens, UniProt P08684); test: Inhibition of CYP3A4 in human liver microsomes using midazolam as substrate incubated for 10 mins in presence of NADPH by LC-MS/MS analysis; type: ADME, Microsome
Summary of the method: (§1)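 Human liver microsomes 0.2 mg/mL in 100 mM phosphate pH 7.4; compound final 1, 10 and 100 μM (1% DMSO). Substrates: midazolam 5 μM (10 min) or testosterone 50 μM (30 min). Started with NADPH, stopped with ice-cold acetonitrile containing internal standard; LC–MS/MS.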

[2] = Apparent permeability across apical to basolateral side in human Caco-2 cells at 2 uM by LC-MS/MS analysis; type: ADME, cell-based
Summary of the method: (§2)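 Caco-2 monolayers grown on permeable filters, used day 21. Drug solution 2 μM in prewarmed HBSS applied apical or basolateral, pH 7.4 both sides, 37 °C, stirring 500 rpm; 5 μM enalaprilat as integrity control. Receiver sampled at 30 min, donor sampled for mass balance; LC–MS/MS with warfarin internal standard.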

[3] = Efflux ratio of apparent permeability across […] side in human Caco-2 cells at 2 uM by LC-MS/MS analysis; type: ADME, cell-based; conditions: caco-2, 2 µM; summary of the method: as §2
Cytochrome P450 3A4 [4] = molecular target: T1, Cytochrome P450 3A4; test: Inhibition of CYP3A4 in human liver microsomes using testosterone as substrate incubated for 30 mins in presence of NADPH by LC-MS/MS analysis; type: ADME, Microsome; summary of the method: as §1
[5] = test system: Mycobacterium tuberculosis; test: (§3) Antimycobacterial activity against Mycobacterium tuberculosis H37Rv expressing GFP infected in mouse RAW264.7 cells assessed as inhibition of intracellular mycobacterial growth by measuring reduction in bacterial area per infected cells incubated for 5 days by SYTO 60 dye based automated high-content fluorescent microscopic analysis; type: functional, organism-based; conditions: time 5.0 day
Summary of the method: (§4)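 RAW 264.7 macrophages infected with GFP-expressing H37Rv for 3 h at 37 °C with shaking, washed by centrifugation, then seeded at 20,000 cells/well onto compounds dispensed acoustically from DMSO stocks, DMSO backfill. Incubated 5 days at 37 °C, 5% CO2, stained with SYTO 60, four confocal images per well; percentage of infected cells and bacterial area per infected cell scored. IC50 from dose–response; four replicates.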

CYP3A4 [6] = test: Selectivity index, ratio of IC50 for CYP3A4 in human liver microsomes using midazolam as substrate to IC50 for antimycobacterial activity against Mycobacterium tuberculosis Erdman; type: toxicity; conditions: probe midazolam, read-out: Ratio IC50
CYP3A4 [7] = test: Selectivity index, ratio of IC50 for CYP3A4 in human liver microsomes using testosterone as substrate to IC50 for antimycobacterial activity against Mycobacterium tuberculosis Erdman; type: toxicity; conditions: probe testosterone, read-out: Ratio IC50
[8] = Cytotoxicity against human Calu-3 cells assessed as reduction in cellular ATP level incubated for 72 hrs by celltiter-glo assay; type: toxicity, cell-based; conditions: read-out: LD50
Summary of the method: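 Calu-3 cells (DMEM, 10% FBS) plated 10,000/well for 18 h, then medium switched to 2% FBS; eight twofold doses 250 down to […], compounds as imidazole salts in DMSO with IMD/DMSO controls.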

[9] = test system: Mycobacterium tuberculosis; test: Inhibition of biofilm formation in Mycobacterium tuberculosis Erdman assessed as inhibition of biofilm pellicle formation at 2.5 to 50 uM pretreated for 3 weeks under low oxygen and further treated for 3 weeks under aerated condition in presence of 0.05% tyloxapol by optical density based analysis; type: functional, organism-based; conditions: dose 2.5-50 µM, time 6.0 weeks
Summary of the method: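 Pellicle assay with 0.05% tyloxapol added to each well to prevent biofilm; otherwise Sauton's medium inoculated with Mtb plus compound, sealed airtight 3 weeks at 37 °C, 5% CO2, then opened for 3 weeks aerobic.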

[10] = Therapeutic index, ratio of LD50 for human IMR-90 cells to IC50 for antimycobacterial activity against Mycobacterium tuberculosis Erdman; type: toxicity; conditions: read-out: TI
Summary of the method: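 LD50 from 48 h MTT assay in HEK 293, BEAS-2B or IMR-90 cells divided by MABA IC50 against Mtb.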

RAW264.7 = test: Cytotoxicity against mouse RAW264.7 cells assessed as reduction in cell viability at 0.01 to 10 uM incubated for 5 days by SYTO 60 dye based automated high-content fluorescent microscopic analysis; type: toxicity; conditions: raw264.7, 120 h, dose 0.01-10 µM, time 5 day
Summary of the method: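 RAW 264.7 cells in RPMI-1640 with 10% heat-inactivated FBS, 20,000 cells/well added to compounds acoustically dispensed from DMSO stocks, DMSO backfill; 5 days at 37 °C, 5% CO2. SYTO 60 staining, four confocal images per well, total cell number counted; dose–response plotted.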

[11] = test system: Mycobacterium tuberculosis; test: as §3, with “percentage of” for “bacterial area per”; type: functional, organism-based; conditions: time 5.0 day; summary of the method: as §4
[12] = Solubility of compound in tween-free sauton's medium; type: physicochemical

T1 sequence (P08684 whole entry): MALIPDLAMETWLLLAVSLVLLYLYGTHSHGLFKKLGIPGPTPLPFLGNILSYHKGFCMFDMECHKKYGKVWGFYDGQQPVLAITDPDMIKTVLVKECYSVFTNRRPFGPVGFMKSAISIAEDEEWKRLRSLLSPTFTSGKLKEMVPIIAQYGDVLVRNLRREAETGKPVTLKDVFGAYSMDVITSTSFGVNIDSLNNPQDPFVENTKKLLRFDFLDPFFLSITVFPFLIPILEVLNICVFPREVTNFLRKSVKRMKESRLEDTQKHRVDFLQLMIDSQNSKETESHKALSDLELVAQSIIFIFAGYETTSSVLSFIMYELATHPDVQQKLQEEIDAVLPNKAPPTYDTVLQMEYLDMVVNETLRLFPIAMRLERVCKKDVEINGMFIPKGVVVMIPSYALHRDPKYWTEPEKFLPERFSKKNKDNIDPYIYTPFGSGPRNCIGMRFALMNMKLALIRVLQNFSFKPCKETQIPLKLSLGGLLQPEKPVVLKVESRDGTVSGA

| Compound | IC50 (Cytochrome P450 3A4 [1]) | IC50 (Cytochrome P450 3A4 [4]) | selectivity ratio (CYP3A4 [6]) | selectivity ratio (CYP3A4 [7]) | Activity (RAW264.7) | solubility [12] | further results |
| --- | --- | --- | --- | --- | --- | --- | --- |
| CC(C)(C)c1ccc(-c2nnc(SCc3cc(=O)n4c(c3C3CC3)SCC4C(=O)O)o2)cc1 (racemic) | > 100 µM | > 100 µM | – | – | – | – | Papp A→B at 2 µM [2]: 0.88 ×10⁻⁶ cm/s; Ratio [3]: 1.5 |
| O=C(O)C1CSc2c(C3CC3)c(-c3cc(-c4ccc5ccccc5c4)no3)cc(=O)n21.c1c[nH]cn1 (racemic) | – | – | ≥ 16 | ≥ 16 | Non-Toxic | – | Activity [5]: Active; CC50 at 72 h [8]: > 250 µM; inhibition [9]: inactive; selectivity ratio [10]: 168; Activity [11]: Active |
| O=C(O)C1CSc2c(C3CC3)c(Cc3cccc4ccccc34)cc(=O)n21.c1c[nH]cn1 (racemic) | – | – | ≥ 16 | ≥ 16 | Non-Toxic | – | – |
| O=C(O)C1CSc2c(C3CC3)c(CSc3nnc(-c4cccc(C(F)(F)F)c4)o3)cc(=O)n21 (racemic) | – | – | – | – | – | Insoluble | – |
| CC(C)(C)c1ccc(-n2cc(-c3cc(=O)n4c(c3C3CC3)SCC4C(=O)O)nn2)cc1 (racemic) | > 100 µM | > 100 µM | – | – | – | – | – |
| O=C(O)C1CSc2c(C3CC3)c(-c3cc(-c4ccccc4)no3)cc(=O)n21 (racemic) | – | – | – | – | – | Insoluble | – |
